Source: PubChem (several laboratories)
L major viab: inhibitors of Leishmania major promastigote growth; Leishmania major promastigotes, resazurin fluorescence viability; inhibition, % at 10 µM; hit rate 9% among 200,000; AID 1063; in the data active means inhibition above about 50%;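 further: promastigotes grown with compound for 44 hours at 28 °C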
DTT redox prof: compounds producing H2O2 with reducing agent – biochemical, NIH compound library profiling, artefact control for MLSCN library redox annotation, primary screen; DTT-dependent redox cycling H2O2, phenol red/HRP absorbance; 100% = 100 µM peroxide control, 0% = buffer; activation, % at 10 µM; hit rate 0.03% among 200,000; AID 878;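 active means activation of at least 50% relative to the plate's high and low controls in the primary single-dose screen; inactive means activation below 50%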;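 further: compound incubated with DTT at 0.8 mM final as the reducing agent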
T cruzi repl: blocks replication of Trypanosoma cruzi. T. cruzi beta-gal in NIH3T3, luminescence, 90 h. inhibition, % (concentration not given with the values). hit rate 1.4% among 300,000. AID 1885;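 active means mean inhibition across valid replicates above about 55%, limit read from the data; inconclusive means mean below that limit but half or more replicates reach it; inactive means mean below it, under half of replicates reach it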;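 further: signal also drops with host cell toxicity which is not excluded here; higher percent means less beta-gal luminescence so fewer parasites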
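compound dosing = single 50 nL compound addition per well in DMSO | material = NIH/3T3 host cells with β-galactosidase reporter T. cruzi | input = 5,000 host fibroblasts per well | timing = ≥90 h infection period, 3 h prior cell attachment | read-out basis = percent inhibition of parasite-derived β-gal signal | detection = GalScreen β-gal luminescence, detergent lysis, 60 min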
MPTP block: inhibitors of mitochondrial permeability transition pore; isolated mouse mitochondria, Ca2+ swelling absorbance, 30 min; inhibition, % at 10 µM; hit rate 1.4% among 360,000; AID 602449;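 active means inhibition of 50% or more, scaled per plate between neutral and stimulator controls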
Lipid droplet: hepatic lipid droplet formation modulation. AML12 mouse hepatocytes, oleate lipid droplets, BODIPY imaging. inhibition, % at 6.5 µM. AID 1656. hit rate 0.4% among 240,000;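 active means lipid droplet intensity inhibited by at least 50%, with more than 500 cells counted; inconclusive means wells with under 300 cells, treated as cytotoxic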
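Assay system: AML12 mouse liver cells | Compound: 6.5 µM single-point dosing | Schedule: Overnight exposure | Technique: Fluorescence imaging, 20x objective, two fields per well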
Rh123 counter: membrane potential counter-screen of mitochondrial pore inhibitors. hit rate 78% among 5,000. inhibition, % at 10 µM. shares compounds with MPTP block. isolated mitochondria, Rhodamine 123 fluorescence; in the data active means inhibition above about 22%
MPTP abs DR: MPTP inhibition, dose response swelling confirmation | shares compounds with MPTP block | isolated mitochondria swelling, absorbance | IC50, µM | hit rate 58% among 780 | AID 651561; in the data active means IC50 below about 20 µM
MPTP cs DR: active in counter-screen for permeability transition pore inhibitors | shares compounds with MPTP block | isolated mitochondria counterscreen, fluorescence read-out | IC50, µM | hit rate 49% among 780; in the data active means IC50 below about 80 µM
Of the large screens only hits and unclear results are named; the others gave an inactive call (follow-up assays come after a bar, where shown). The sample as a whole holds a higher share of hits than the screen did.

CSc1c(CN2CCN(C)CC2)c2ccccc2n1C	none (no result: L major viab, DTT redox prof, Lipid droplet)
Cc1nc(OCc2ccccc2)c2ccccc2n1	MPTP block 72 (no result: Lipid droplet) | Rh123 counter inactive | MPTP abs DR 12 | MPTP cs DR 27
OC(CNC1Cc2ccccc2C1)COc1ccc(Cl)cc1 (stereo not drawn)	none (no result: L major viab, DTT redox prof)
O=C(Nc1csc([N+](=O)[O-])c1)Nc1ccccc1Cl	MPTP block 89 (no result: L major viab, DTT redox prof) | Rh123 counter 80
O=C(Nc1ccncc1)Nc1ccc(Cl)cc1Cl	T cruzi repl 55, MPTP block 51 (no result: L major viab, DTT redox prof) | Rh123 counter 104
Cc1ccc(S(=O)(=O)N(C)c2c(C)ccc(S(=O)(=O)N3CCN(C)CC3)c2C)cc1	none
CCc1nc2ccccc2n1CCc1ccccc1	none
CN(c1ccccc1)S(=O)(=O)c1cccc(C(=O)NNC(=O)c2ccccc2)c1	MPTP block 56 | Rh123 counter 38
Cc1nc(NC(=O)c2cccnc2Cl)sc1C	none (no result: L major viab, DTT redox prof, Lipid droplet)
CC(C)CCN=Cc1c(O)n(-c2ccccc2)c(=O)c2ccccc12	none
COc1ccc(CNC(=O)CSc2nnc3c(n2)[nH]c2ccc(F)cc23)cc1	none (no result: L major viab, DTT redox prof)
C/C(N=Nc1nc2ccccc2s1)=N\Nc1ccccc1O	MPTP block 91 (no result: L major viab, DTT redox prof) | Rh123 counter 54
CC1(C(=O)Nc2ccccc2F)CCN1C(=O)Cc1ccc(-c2ccccc2)cc1 (stereo not drawn)	none (no result: L major viab, DTT redox prof, T cruzi repl, Lipid droplet)
O=C(NC(=S)NCc1cccnc1)c1cc(Br)ccc1Cl	none (no result: L major viab, DTT redox prof)
COc1ccc(CNS(=O)(=O)c2ccc3c(c2)CC(C)N3C(=O)C2CC2)cc1 (stereo not drawn)	MPTP block 99 (no result: L major viab, DTT redox prof) | Rh123 counter 88
Fc1ccc2nc(Nc3nc4c(F)cc(F)cc4s3)sc2c1	MPTP block 97 | Rh123 counter 71
FC(F)(F)Oc1ccc(NC(=S)Nc2ccc(OC(F)(F)F)cc2)cc1	MPTP block 95 (no result: L major viab, DTT redox prof) | Rh123 counter 71
CCOC(=O)C1(Cc2ccccc2)CCN(Cc2ccc(C)s2)CC1	none
Cc1ccc(S(=O)(=O)N(C)C)cc1NC(=O)COC(=O)/C=C/c1ccc(F)cc1	none (no result: L major viab, DTT redox prof, Lipid droplet)
CCN(CC)S(=O)(=O)c1ccc(NC(=O)Nc2cccc(C(F)(F)F)c2)cc1	T cruzi repl 76, MPTP block 84 | Rh123 counter 74
O=C(CNc1ccc(C(F)(F)F)cc1)Nc1cccc(S(=O)(=O)N2CCCCC2)c1	MPTP block 66 (no result: L major viab, DTT redox prof, T cruzi repl, Lipid droplet) | Rh123 counter 90
Cc1nn(C)c(C)c1NC(=O)Nc1cccc(C(F)(F)F)c1	MPTP block 72 (no result: Lipid droplet) | Rh123 counter 54
CO/N=C/c1ccc(N2CCN(C(=O)c3ccc(Cl)cc3Cl)CC2)c([N+](=O)[O-])c1	MPTP block 78 (no result: Lipid droplet) | Rh123 counter 60
CC(C)(C)NC(=O)C(c1ccc(C#N)cc1)n1c(=O)c(-c2cc3ccccc3[nH]2)nc2ccccc21 (stereo not drawn)	none (no result: L major viab, DTT redox prof, T cruzi repl, Lipid droplet)
O=C(O)c1ccccc1C(=O)Nc1ccc(Br)c(C(F)(F)F)c1	none (no result: L major viab, DTT redox prof)
Cc1occc1-c1nnc(SCC(=O)NC(C)(C)C)n1CC(C)C	none
O=C(COC(=O)[C@@H]1CC(O)CN1S(=O)(=O)c1ccc2c(c1)OCCO2)NCc1ccc(F)cc1 (stereo partly drawn)	none
CCOC(=S)NC(=O)c1sc2ccccc2c1Cl	none (no result: Lipid droplet)
N#CC1(C#N)CC(C=O)=C(N)C1(C#N)CC(=O)C12CC3CC(CC(C3)C1)C2 (stereo not drawn)	MPTP block 73 | Rh123 counter 55
Cc1nn(CC(=O)NCCCN2CCC(Cc3ccccc3)CC2)c(=O)c2cc(-c3ccccc3)nn12	MPTP block 74 (no result: L major viab, DTT redox prof) | Rh123 counter inactive | MPTP abs DR inactive | MPTP cs DR inactive
